Calls of active or inactive are those of the source. No cut-off for these calls is given here.

In one assay the test system is Escherichia coli. Kind of assay: Antibacterial activity against Escherichia coli ATCC 25922 at 100 ug/mL after 24 hrs by disk diffusion method. Type of assay: functional, organism-based. The gist of the method:
(§1)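 Paper-disc diffusion on Mueller Hinton agar, pH 7.4 ± 0.2 at 25 °C. Whatman No. 2 discs (5 mm) were heat-sterilized at 160 °C for 30 min, loaded with DMSO test solution at 100 µg/10 µL and dried, then laid on the agar. Plates were held 1 h in the refrigerator for diffusion, then incubated 24 h at 37 °C. Inhibition zone diameter was read in mm. DMSO served as solvent control; ciprofloxacin disc as reference.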

A further assay has as its system Staphylococcus aureus. The assay is described as follows: Antibacterial activity against Staphylococcus aureus ATCC 25923 at 100 ug/mL after 24 hrs by disk diffusion method. Particulars: ATCC 25923, 24 h, read-out: DIZ. Type of assay: functional. A digest of the protocol:
as §1
In general terms: Agar diffusion results depend on both activity and mobility in agar.

The next assay concerns Candida albicans. Kind of assay: Antifungal activity against Candida albicans ATCC 10231 at 100 ug/mL after 24 hrs by disk diffusion method. Type of assay: functional. As to conditions: ATCC 10231, 24 h, read-out: DIZ. The gist of the method:
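Disc diffusion as for the antibacterial test, on agar medium of glucose, peptone and Sabouraud dextrose agar in distilled water, pH 5.5 ± 0.2 at 25 °C. Sterilized 5 mm paper discs were loaded with DMSO test solution at 100 µg/10 µL and dried. Plates were held 1 h refrigerated, then incubated 24 h at 37 °C. Zone of inhibition was measured in mm.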

Turning to `Clc1ccc(Cn2cc(Cn3cc(C(c4ccccc4)c4cn(Cc5cn(Cc6ccc(Cl)cc6)nn5)c5ccc(Br)cc45)c4cc(Br)ccc43)nn2)cc1`, the result with Escherichia coli was inactive. The zone of inhibition at 100 µg/mL in the assay with Staphylococcus aureus worked out at 16 mm; in the assay with Candida albicans it was 21 mm.

Take `Brc1ccc2c(c1)c(C(c1ccccc1)c1cn(Cc3cn(Cc4ccccc4)nn3)c3ccc(Br)cc13)cn2Cc1cn(Cc2ccccc2)nn1`: the outcome in the assay on Escherichia coli was inactive. Moreover, the zone of inhibition at 100 µg/mL was 16 mm in the assay on Staphylococcus aureus and 21 mm in the assay on Candida albicans.

Take `Clc1ccc(Cn2cc(Cn3cc(C(c4ccc(Cl)cc4)c4cn(Cc5cn(Cc6ccc(Cl)cc6)nn5)c5ccccc45)c4ccccc43)nn2)cc1`: the outcome in the assay on Escherichia coli was inactive. Moreover, the zone of inhibition at 100 µg/mL came out at 20 mm with Staphylococcus aureus and 16 mm in the assay with Candida albicans.

Turning to `COc1ccc(C(c2cn(Cc3cn(Cc4ccccc4)nn3)c3ccc(Br)cc23)c2cn(Cc3cn(Cc4ccccc4)nn3)c3ccc(Br)cc23)cc1`, the outcome in the assay on Escherichia coli was inactive. The results for the zone of inhibition at 100 µg/mL in the assay on Staphylococcus aureus and with Candida albicans were 20 mm and 16 mm, respectively.

Turning to `COc1ccc(Cn2cc(Cn3cc(C(c4ccccc4)c4cn(Cc5cn(Cc6ccc(OC)cc6)nn5)c5ccccc45)c4ccccc43)nn2)cc1`, the result with Escherichia coli was inactive. The zone of inhibition at 100 µg/mL with Staphylococcus aureus was 18 mm; in the assay on Candida albicans, 16 mm.

As for `Cc1c(C(c2ccc(Cl)cc2)c2c(C)n(Cc3cn(Cc4ccccc4)nn3)c3ccccc23)c2ccccc2n1Cc1cn(Cc2ccccc2)nn1`, in the assay with Escherichia coli, the outcome was inactive. Besides, the zone of inhibition at 100 µg/mL with Staphylococcus aureus was found to be 20 mm; in the assay on Candida albicans, 18 mm.

Regarding `COc1ccc(C(c2c(C)n(Cc3cn(Cc4ccc(Cl)cc4)nn3)c3ccccc23)c2c(C)n(Cc3cn(Cc4ccc(Cl)cc4)nn3)c3ccccc23)cc1`, in the assay with Escherichia coli, the result was inactive. The zone of inhibition at 100 µg/mL was 16 mm with Staphylococcus aureus and 20 mm in the assay on Candida albicans.

Take `Cc1c(C(c2ccccc2)c2c(C)n(Cc3cn(Cc4ccccc4)nn3)c3ccccc23)c2ccccc2n1Cc1cn(Cc2ccccc2)nn1`: the result in the assay with Escherichia coli was inactive. Also, the figures for the zone of inhibition at 100 µg/mL in the assay on Staphylococcus aureus and with Candida albicans were 20 mm and 16 mm, respectively.

With `Cc1c(C(c2ccccc2)c2c(C)n(Cc3cn(Cc4ccc(Cl)cc4)nn3)c3ccccc23)c2ccccc2n1Cc1cn(Cc2ccc(Cl)cc2)nn1`, the result in the assay on Escherichia coli was inactive. In addition, the zone of inhibition at 100 µg/mL in the assay with Staphylococcus aureus turned out to be 17 mm; in the assay on Candida albicans, 19 mm.

`COc1ccc(Cn2cc(Cn3cc(C(c4ccc(OC)cc4)c4cn(Cc5cn(Cc6ccc(OC)cc6)nn5)c5ccccc45)c4ccccc43)nn2)cc1`: the result in the assay on Escherichia coli was inactive. The zone of inhibition at 100 µg/mL in the assay on Staphylococcus aureus amounted to 18 mm; in the assay on Candida albicans, 16 mm.

For `O=C(O)c1cn(C2CC2)c2cc(N3CCNCC3)c(F)cc2c1=O` [CIPROFLOXACIN], the zone of inhibition at 100 µg/mL in the assay with Staphylococcus aureus was determined as 22 mm.

Turning to `COc1ccc(C(c2cn(Cc3cn(Cc4ccccc4)nn3)c3ccccc23)c2cn(Cc3cn(Cc4ccccc4)nn3)c3ccccc23)cc1`, the result in the assay on Escherichia coli was inactive. The zone of inhibition at 100 µg/mL in the assay on Staphylococcus aureus is 19 mm; with Candida albicans, 17 mm.

As for `Clc1ccc(Cn2cc(Cn3cc(C(c4ccccc4)c4cn(Cc5cn(Cc6ccc(Cl)cc6)nn5)c5ccccc45)c4ccccc43)nn2)cc1`, the outcome with Escherichia coli was inactive. For the same compound, the zone of inhibition at 100 µg/mL is 17 mm with Staphylococcus aureus and 20 mm with Candida albicans.

`c1ccc(Cn2cc(Cn3cc(C(c4ccccc4)c4cn(Cc5cn(Cc6ccccc6)nn5)c5ccccc45)c4ccccc43)nn2)cc1`: in the assay with Escherichia coli, the outcome was inactive. Further, the values for the zone of inhibition at 100 µg/mL in the assay with Staphylococcus aureus and in the assay on Candida albicans were 20 mm and 16 mm, respectively.

Consider `COc1ccc(C(c2cn(Cc3cn(Cc4ccc(Cl)cc4)nn3)c3ccccc23)c2cn(Cc3cn(Cc4ccc(Cl)cc4)nn3)c3ccccc23)cc1`, for which the outcome with Escherichia coli was inactive. The values for the zone of inhibition at 100 µg/mL in the assay on Staphylococcus aureus and in the assay with Candida albicans were 16 mm and 21 mm, respectively.

`Cc1c(C(c2ccc(Cl)cc2)c2c(C)n(Cc3cn(Cc4ccc(Cl)cc4)nn3)c3ccccc23)c2ccccc2n1Cc1cn(Cc2ccc(Cl)cc2)nn1`: in the assay on Escherichia coli, the result was inactive. In addition, the zone of inhibition at 100 µg/mL in the assay with Staphylococcus aureus came to 19 mm; in the assay on Candida albicans, 18 mm.

On to `CC(=O)N1CCN(c2ccc(OCC3COC(Cn4ccnc4)(c4ccc(Cl)cc4Cl)O3)cc2)CC1` (configuration not stated) [KETOCONAZOLE], for which the zone of inhibition at 100 µg/mL with Candida albicans is 24 mm.

These data come from ChEMBL document CHEMBL1136949, “Regioselective synthesis and biological evaluation of bis(indolyl)methane derivatized 1,4-disubstituted 1,2,3-bistriazoles as anti-infective agents” (2009).
